In ChEMBL document CHEMBL4024770, “Augmentation of Anticancer Drug Efficacy in Murine Hepatocellular Carcinoma Cells by a Peripherally Acting Competitive N-Methyl-d-aspartate (NMDA) Receptor Antagonist” (J Med Chem, 2017):
Active and inactive are the calls of the source. The calls are words filed in the database; no cut-off is given here.

Legend:
Mus musculus [1] = species on record: Mus musculus; assay: Antagonist activity at NMDA receptor in Nras driven p53 deficient mouse HCC cell membranes assessed as inhibition of NMDA-induced intracellular Ca2+ transients at 25 to 40 uM […] by fluo-4AM dye-based fluorescence assay
Summary of the method: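 Mouse HCC cells were loaded with Fluo-4-AM (5 μM, 45 min), then washed out for 20 min in HEPES-buffered saline, pH 7.4. Ca2+ transients were evoked by 15 s applications of 150 μM NMDA via fast perfusion. This was done alone or with antagonist at 25 or […] μM, imaged at 495 nm excitation. Data were scored as % responding, mean ± SEM, n=5.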

Mus musculus [2] = species on record: Mus musculus; assay: Antagonist activity at NMDA receptor in Nras driven p53 deficient mouse HCC cell membranes assessed as Slc2a1 protein expression levels at 10 uM by […] analysis relative to control; design: scale not given: the % may be the effect or the level left
Summary of the method: (§1)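 Mouse Nras-driven p53−/− HCC cells in DMEM with 10% FBS, exposed 48 h with or without 10 μM antagonist, washed, pelleted and snap-frozen. Crude membrane fraction isolated. 50 μg protein reduced, alkylated, precipitated, then Lys-C digested (3 h, rt) and trypsin digested (1:100, 37°C, 16 h). One unique peptide per transporter quantified by multiplexed SRM/MRM LC-MS/MS against stable isotope-labelled standards. Unpaired two-tailed t-test versus control, n=4.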

Mus musculus [3] = species on record: Mus musculus; assay: Antagonist activity at NMDA receptor in Nras driven p53 deficient mouse HCC cell membranes assessed as LPS-stimulated PGE2 levels at 100 uM after 24 hrs by LC-MS/MS method (reference value: 162 +/- 7%); design: scale not given: the % may be the effect or the level left
Summary of the method: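 Nras-driven p53−/− mouse HCC cells in DMEM/10% FBS were incubated 24 h with or without 100 μM compound. This was done without LPS and with LPS (2.5 μg/mL) in the growth medium. Cells were washed with ice-cold HBSS and lysed in acetonitrile on ice. PGE2 in the lysates was quantified by LC-MS/MS and expressed as % of control. Mean ± SEM, n=3; one-way ANOVA/Tukey.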

[4] = target: Glutamate receptor ionotropic, kainate 3 (Rattus norvegicus, UniProt P42264); assay: Displacement of [3H]-KA from recombinant homomeric rat GluK3a receptor expressed in baculovirus infected Sf9 insect cell membranes by scintillation counting method
Sequence of Glutamate receptor ionotropic, kainate 3 (P42264 whole entry): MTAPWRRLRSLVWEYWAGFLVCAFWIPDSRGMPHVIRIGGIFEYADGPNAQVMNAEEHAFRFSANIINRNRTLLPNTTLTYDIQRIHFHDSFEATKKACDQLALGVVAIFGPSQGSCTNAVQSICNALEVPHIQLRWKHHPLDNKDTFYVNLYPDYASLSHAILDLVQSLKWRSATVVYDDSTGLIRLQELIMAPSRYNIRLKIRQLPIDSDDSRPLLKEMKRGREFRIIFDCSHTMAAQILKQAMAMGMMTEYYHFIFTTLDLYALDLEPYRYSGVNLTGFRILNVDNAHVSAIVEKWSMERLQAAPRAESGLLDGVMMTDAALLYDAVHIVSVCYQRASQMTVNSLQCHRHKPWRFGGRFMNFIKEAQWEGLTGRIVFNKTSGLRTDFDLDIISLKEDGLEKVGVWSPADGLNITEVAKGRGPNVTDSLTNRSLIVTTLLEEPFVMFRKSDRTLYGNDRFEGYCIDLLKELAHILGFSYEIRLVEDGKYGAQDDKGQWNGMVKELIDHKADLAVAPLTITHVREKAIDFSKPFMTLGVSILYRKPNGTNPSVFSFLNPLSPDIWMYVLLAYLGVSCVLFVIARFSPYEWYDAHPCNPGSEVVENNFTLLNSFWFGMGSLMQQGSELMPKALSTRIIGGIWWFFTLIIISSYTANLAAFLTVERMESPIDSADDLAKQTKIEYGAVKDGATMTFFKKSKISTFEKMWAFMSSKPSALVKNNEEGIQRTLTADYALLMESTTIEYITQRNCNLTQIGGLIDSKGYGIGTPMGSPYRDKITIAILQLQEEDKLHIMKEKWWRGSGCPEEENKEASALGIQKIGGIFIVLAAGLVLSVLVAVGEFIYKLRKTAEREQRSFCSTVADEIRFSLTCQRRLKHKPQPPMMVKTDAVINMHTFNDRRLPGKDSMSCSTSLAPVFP

Brain [5] = assay: AUC (0 to 240 mins) in mouse brain at 10 mg/kg, ip administered as bolus dose by LC-MS/MS analysis; format: ADME, organism-based; design: dose 10 mg/kg, time < 4 hr, route intraperitoneal; conditions: in vivo, 4 h
Summary of the method: (§2)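 Adult male mice (25 ± 5 g) given a single 10 mg/kg i.p. bolus, prepared as a 5.0 mM solution in 0.9% NaCl. Animals were decapitated at five time points between 10 and 240 min. Plasma was precipitated with acetonitrile containing internal standard. Brain and liver were homogenized in water (1:3) and precipitated the same way. Analysis by LC-MS/MS, with AUC0–240, Cmax, tmax, t½β and liver/plasma ratio derived from the concentration-time data.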

Brain [6] = assay: Drug uptake in mouse brain at 100 uM administered via perfusion; conditions: in vivo, other
Mus musculus [7] = species on record: Mus musculus; assay: Antagonist activity at NMDA receptor in Nras driven p53 deficient mouse HCC cell membranes assessed as Abcc4 protein expression levels at 10 uM by […] analysis relative to control; design: scale not given: the % may be the effect or the level left; summary of the method: as §1
[8] = target: Ionotropic glutamate receptor NMDA 1/2D (Rattus norvegicus, UniProt P35439+Q62645); assay: Antagonist activity at recombinant rat GluN1a/GluN2D expressed in Xenopus laevis oocytes assessed as inhibition of glycine/glutamate-mediated current responses by two-electrode voltage clamp method; format: cell-based
Sequence of Ionotropic glutamate receptor NMDA 1/2D (Q62645 whole entry, other chains not shown): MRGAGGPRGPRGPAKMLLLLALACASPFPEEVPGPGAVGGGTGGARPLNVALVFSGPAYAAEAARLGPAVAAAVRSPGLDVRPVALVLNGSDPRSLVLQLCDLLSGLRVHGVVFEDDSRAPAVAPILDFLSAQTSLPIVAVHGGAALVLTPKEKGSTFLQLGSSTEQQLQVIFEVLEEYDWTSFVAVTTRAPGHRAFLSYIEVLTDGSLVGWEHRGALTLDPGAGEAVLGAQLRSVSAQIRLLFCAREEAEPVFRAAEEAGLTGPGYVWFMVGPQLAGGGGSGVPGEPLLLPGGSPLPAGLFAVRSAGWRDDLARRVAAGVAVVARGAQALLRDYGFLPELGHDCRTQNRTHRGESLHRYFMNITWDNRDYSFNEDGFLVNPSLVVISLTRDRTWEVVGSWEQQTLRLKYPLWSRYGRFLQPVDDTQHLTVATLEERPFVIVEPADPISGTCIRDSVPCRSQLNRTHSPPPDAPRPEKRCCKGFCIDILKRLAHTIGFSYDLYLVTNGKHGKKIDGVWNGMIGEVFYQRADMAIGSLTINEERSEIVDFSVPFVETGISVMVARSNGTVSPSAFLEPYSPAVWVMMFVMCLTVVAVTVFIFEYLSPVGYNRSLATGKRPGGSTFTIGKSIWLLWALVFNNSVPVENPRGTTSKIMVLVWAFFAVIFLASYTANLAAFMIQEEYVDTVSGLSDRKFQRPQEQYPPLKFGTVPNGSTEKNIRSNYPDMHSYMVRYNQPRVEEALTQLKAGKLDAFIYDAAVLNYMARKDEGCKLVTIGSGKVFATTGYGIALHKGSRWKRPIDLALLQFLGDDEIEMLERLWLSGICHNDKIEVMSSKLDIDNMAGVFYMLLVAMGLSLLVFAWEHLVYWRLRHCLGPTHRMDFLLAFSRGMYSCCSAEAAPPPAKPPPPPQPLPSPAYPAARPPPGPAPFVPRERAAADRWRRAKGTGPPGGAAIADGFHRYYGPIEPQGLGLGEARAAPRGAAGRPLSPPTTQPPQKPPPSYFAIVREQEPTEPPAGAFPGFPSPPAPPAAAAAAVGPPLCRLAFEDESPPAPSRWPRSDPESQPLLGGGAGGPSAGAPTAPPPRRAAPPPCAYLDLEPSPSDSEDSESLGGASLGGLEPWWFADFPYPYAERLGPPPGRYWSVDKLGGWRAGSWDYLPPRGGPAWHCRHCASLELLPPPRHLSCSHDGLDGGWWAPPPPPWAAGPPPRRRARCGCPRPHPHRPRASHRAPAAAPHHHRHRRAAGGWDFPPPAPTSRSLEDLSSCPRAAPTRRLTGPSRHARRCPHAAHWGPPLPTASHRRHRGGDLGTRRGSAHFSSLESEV
Summary of the method: (§3)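 Xenopus oocytes were injected with rat GluN1 and GluN2A–D cRNA (1:2) and recorded 2–6 days later by TEVC at room temperature, −40 mV, in Ba2+-containing recording solution, pH 7.4. Currents were evoked by 100 μM glycine plus glutamate at 2–3× EC50: 10 μM for GluN2A, 3 μM for GluN2B and GluN2C, 1 μM for GluN2D. IC50 from Hill fits per oocyte; Ki estimated.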

Mus musculus [9] = assay: Toxicity in mouse assessed as behavioral changes at 10 mg/kg, ip administered as bolus dose; format: organism-based; conditions: in vivo
[10] = target: Glutamate NMDA receptor; Grin1/Grin2b (Rattus norvegicus, UniProt P35439+Q00960); assay: Antagonist activity at recombinant rat GluN1a/GluN2B expressed in Xenopus laevis oocytes assessed as inhibition of glycine/glutamate-mediated current responses by two-electrode voltage clamp method; format: cell-based; summary of the method: as §3
Sequence of Glutamate NMDA receptor; Grin1/Grin2b (Q00960 whole entry, other chains not shown): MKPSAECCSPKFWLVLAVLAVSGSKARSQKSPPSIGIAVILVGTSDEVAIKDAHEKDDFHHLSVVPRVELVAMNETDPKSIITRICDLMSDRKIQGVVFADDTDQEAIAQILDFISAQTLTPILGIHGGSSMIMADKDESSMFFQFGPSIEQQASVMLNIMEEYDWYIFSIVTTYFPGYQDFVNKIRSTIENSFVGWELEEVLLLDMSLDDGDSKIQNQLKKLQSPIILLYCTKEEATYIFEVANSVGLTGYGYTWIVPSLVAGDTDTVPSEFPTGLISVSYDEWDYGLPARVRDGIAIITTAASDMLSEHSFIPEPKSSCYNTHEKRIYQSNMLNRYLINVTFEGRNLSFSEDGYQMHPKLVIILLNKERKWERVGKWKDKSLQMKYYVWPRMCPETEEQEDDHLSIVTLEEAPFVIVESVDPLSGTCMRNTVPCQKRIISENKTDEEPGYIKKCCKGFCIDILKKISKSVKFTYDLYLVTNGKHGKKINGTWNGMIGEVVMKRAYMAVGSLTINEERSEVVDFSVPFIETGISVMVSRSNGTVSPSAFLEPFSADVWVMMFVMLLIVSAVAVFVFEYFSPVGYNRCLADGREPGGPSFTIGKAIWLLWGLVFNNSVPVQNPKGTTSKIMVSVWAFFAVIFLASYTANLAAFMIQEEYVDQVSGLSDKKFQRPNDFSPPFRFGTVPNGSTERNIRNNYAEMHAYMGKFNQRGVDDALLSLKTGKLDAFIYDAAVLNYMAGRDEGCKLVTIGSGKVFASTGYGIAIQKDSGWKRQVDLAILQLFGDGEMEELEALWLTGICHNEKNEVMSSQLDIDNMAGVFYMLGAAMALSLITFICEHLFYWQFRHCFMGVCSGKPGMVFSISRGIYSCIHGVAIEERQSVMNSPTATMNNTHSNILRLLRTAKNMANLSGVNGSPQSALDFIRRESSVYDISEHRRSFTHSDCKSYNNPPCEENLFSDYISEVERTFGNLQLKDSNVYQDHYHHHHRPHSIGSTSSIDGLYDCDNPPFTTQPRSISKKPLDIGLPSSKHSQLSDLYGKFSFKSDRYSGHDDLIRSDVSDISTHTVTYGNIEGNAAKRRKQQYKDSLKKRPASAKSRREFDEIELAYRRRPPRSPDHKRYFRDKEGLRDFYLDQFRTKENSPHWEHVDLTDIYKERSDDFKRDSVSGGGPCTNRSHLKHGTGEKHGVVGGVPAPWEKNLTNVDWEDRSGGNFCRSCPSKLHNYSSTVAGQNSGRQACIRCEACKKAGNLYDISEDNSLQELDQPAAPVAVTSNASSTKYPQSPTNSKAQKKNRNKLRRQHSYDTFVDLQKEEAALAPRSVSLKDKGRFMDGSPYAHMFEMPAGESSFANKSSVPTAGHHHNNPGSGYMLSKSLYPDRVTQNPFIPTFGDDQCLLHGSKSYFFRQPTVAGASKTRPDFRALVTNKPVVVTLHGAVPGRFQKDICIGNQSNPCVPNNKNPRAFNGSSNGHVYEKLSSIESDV

Mus musculus [11] = species on record: Mus musculus; assay: Antagonist activity at NMDA receptor in Nras driven p53 deficient mouse HCC cell membranes assessed as potentiation of 10 uM sorafenib-mediated antiproliferative activity by measuring cell viability at 100 uM after 72 hrs by resazurin assay (reference value: […] +/- […]%)
Brain [12] = assay: Drug uptake in mouse brain at 10 mg/kg, ip administered as bolus dose measured at 60 mins by LC-MS/MS analysis; format: ADME, organism-based; conditions: in vivo, 1 h; summary of the method: as §2
Mus musculus [13] = species on record: Mus musculus; assay: Antagonist activity at NMDA receptor in Nras driven p53 deficient mouse HCC cell membranes assessed as Slc7a5 protein expression levels at 10 uM by SMR/MRM analysis relative to control; design: scale not given: the % may be the effect or the level left
Summary of the method: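 Nras p53−/− mouse HCC cells were exposed to 10 μM for 48 h, washed, and pelleted. Crude membrane fractions (50 μg protein) were denatured in guanidine, reduced/alkylated and precipitated. They were then digested with Lys-C (rt, 3 h) and trypsin (37 °C, 16 h) with stable-isotope peptide standards. Slc7a5 was quantified by multiplexed SRM/MRM LC-MS/MS, one unique peptide per protein. Mean ± SEM, n=4, versus control.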

Mus musculus [14] = species on record: Mus musculus; assay: (§4) Antagonist activity at NMDA receptor in Nras driven p53 deficient mouse HCC cell membranes assessed as decrease in Abcc1 to 5 protein expression levels by measuring fluorescein accumulation at 10 uM preincubated for 24 hrs followed by compound wash out and addition of fluorescein measured after 30 mins by fluorescence assay relative to control; design: scale not given: the % may be the effect or the level left
Summary of the method: (§5)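 Nras p53−/− HCC cells (1 × 10⁵/well) were pretreated 24 h with or without 10 μM. They were then washed 3× in warm HBSS (choline chloride, pH 7.4) and incubated at 37 °C with probe in HBSS. Incubation was 30 min for [3H]-digoxin, 20 μM fluorescein or 10 μM sorafenib, and 5 min for [14C]-L-leucine or [14C]-D-glucose. Cells were washed ice-cold and lysed in 0.1 M NaOH. Read-out was scintillation, fluorescence or LC-MS/MS, normalized to protein.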

[15] = Liver to plasma partition coefficient in mouse at 10 mg/kg, ip administered as bolus dose by LC-MS/MS analysis; format: ADME, organism-based; conditions: other tissue; summary of the method: as §2
Plasma [16] = assay: Cmax in mouse plasma at 10 mg/kg, ip administered as bolus dose by LC-MS/MS analysis; format: ADME, organism-based; design: dose 10 mg/kg, route intraperitoneal; conditions: in vivo; summary of the method: as §2
Plasma [17] = assay: AUC (0 to 240 mins) in mouse plasma at 10 mg/kg, ip administered as bolus dose by LC-MS/MS analysis; format: ADME, organism-based; design: time < 4 hr, dose 10 mg/kg, route intraperitoneal; conditions: in vivo, 4 h; summary of the method: as §2
Mus musculus [18] = species on record: Mus musculus; assay: as §4, with “Slc2a1” for “Abcc1 to 5”, “[14C]-D-glucose” for “fluorescein”, “5” for “30”, “scintillation counting method” for “fluorescence assay”; design: scale not given: the % may be the effect or the level left; summary of the method: as §5

Activity (Mus musculus [2]): 42%
Activity (Mus musculus [3]): 96%
Ki [4]: 131 µM
AUC (Brain [5]): 13 nmol·min/g
Drug uptake (Brain [6]): 5 pmol/g
Activity (Mus musculus [7]): 14%
IC50 [8]: 170 µM
Ki [8]: 41 µM
IC50 [10]: 29 µM
Ki [10]: 10 µM
Drug uptake (Brain [12]): 0.1 nmol/g
Activity (Mus musculus [13]): 24%
Activity (Mus musculus [14]): 201%
Kp [15]: 0.19
Cmax (Plasma [16]): 43.4 nmol/g
AUC (Plasma [17]): 3020 nmol·min/g
Activity (Mus musculus [18]): 84%
SMILES: Cl.O=C(O)c1cc([C@H]2CCN[C@@H]2C(=O)O)ccc1Cl
inhibition (Mus musculus [1]): Active
Activity (Mus musculus [9]): Non-Toxic
Activity (Mus musculus [11]): 24%
